Results as given in PubChem BioAssay AID2295 (NMMLSC, 2010).
Activity calls are given as the source filed them.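 How the source made its calls: active means EC50 of 30 microM or lower, as activator or inhibitor; inactive means the rest.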

Biological target: Regulator of G-protein signaling 4 (Homo sapiens) (UniProt P49798)
Assay: small molecules altering RGS4 interaction with Galphao – biochemical, multiplexed bead flow cytometry, SAR compounds, SAR follow-up (AID 2295)
Details: bead-based flow cytometry, RGS4-AF488 Galphao binding
How it was run: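 material = streptavidin bead-bound biotinylated RGS4, multiplexed bead sets | probe or stimulus = AF488-Galphao-GDP-AlF4, 7 nM final | compound dosing = 9 points, threefold dilution steps | timing = bead, probe and compound incubation 30-90 min, room temperature | technique = flow cytometry, median green (AlexaFluor488) fluorescence per bead set | control set = DMSO wells high, beads lacking RGS low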

Regulator of G-protein signaling 4 (Homo sapiens), sequence (P49798 whole entry, looked up): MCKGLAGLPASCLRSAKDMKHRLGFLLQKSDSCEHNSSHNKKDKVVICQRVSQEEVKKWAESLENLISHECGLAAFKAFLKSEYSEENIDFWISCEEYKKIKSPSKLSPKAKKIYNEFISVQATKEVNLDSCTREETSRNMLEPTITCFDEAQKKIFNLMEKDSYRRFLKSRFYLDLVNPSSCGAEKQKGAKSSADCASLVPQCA

`Cc1cccc(N2CCN(C(=O)Cn3sc4nc(C)cc(C)c4c3=O)CC2C)c1` (stereo not drawn) was tested, and the EC50 was > 30 µM (inactive).
`CC(=O)OCCCNc1cc(Sc2nc3ccccc3s2)c2nonc2c1[N+](=O)[O-]` was tested, and the EC50 was > 30 µM (inactive).
With `CC(NC(=O)c1sc2cc([N+](=O)[O-])ccc2c1Cl)C(C)(C)C` (stereo not drawn) the EC50 was > 30 µM (inactive).
For `Cc1[nH]n(-c2ccccc2)c(=S)c1C=NCCCN=Cc1c(C)[nH]n(-c2ccccc2)c1=S`, the EC50 was > 30 µM (inactive).

`NS(=O)(=O)c1ccc(N/N=C/c2ccc(O)c(O)c2O)c([N+](=O)[O-])c1` showed an EC50 of 1.2 µM.

Same assay, conditions: bead-based flow cytometry, RGS4-AF488 Galphao binding; measured here: Ki calculated from EC50

First: O=C(Cc1csc(N2CCOCC2)n1)N/N=C/c1ccc(O)c(O)c1O
Second: CCN=c1scc(C)n1/N=C/c1ccc(O)c(O)c1O
The Ki of the first is 3.2-fold lower: 0.94 µM for the first, 3 µM for the second.

First: O=C(COc1ccccc1C(=O)N/N=C/c1ccc(O)c(O)c1)N/N=C/c1ccc(O)c(O)c1
Second: CCN(CC)S(=O)(=O)c1cccc(C(=O)N/N=C/c2ccc(O)c(O)c2O)c1
The Ki of the first is 3.9-fold lower: 0.14 µM for the first, 0.54 µM for the second. The first binds more tightly here.

`CN1CCN(C2=C(Cl)C(=O)C(c3cnc(N4CCCCC4)s3)=C(Cl)C2=O)CC1` and `O=C1C(Cl)=C(N2CCCCC2)C(=O)C(Cl)=C1c1cnc(N2CCCCC2)s1` are within 1.5-fold of each other in Ki: 0.29 µM for the first, 0.23 µM for the second.

`CCOC(=O)c1sc(NC(=O)CSc2nnc(Cc3ccccc3)o2)c(C#N)c1C` and `CCC(=O)NC(c1ccc(C)cc1)c1cc([N+](=O)[O-])c2cccnc2c1O` (stereo not drawn) are within 1.5-fold of each other in Ki: 6.68 µM for the first, 5.62 µM for the second.

`CCN(CC)S(=O)(=O)c1cccc(-c2n[nH]c(=S)n2/N=C/c2ccc(C(=O)OC)cc2)c1` and `Cc1[nH]n(-c2ccccc2)c(=S)c1C=Nc1cccc([N+](=O)[O-])c1` are within 1.5-fold of each other in Ki: 8.2 µM for the first, 9.37 µM for the second.

Going from `O=C(NCCCN1CCOCC1)c1sc2cc([N+](=O)[O-])ccc2c1Cl` to `O=c1c2ccccc2sn1-c1ccc(S(=O)(=O)N2CCCC2)cc1`, the Ki falls from 8.57 µM to 0.27 µM (32-fold).

Going from `COc1ccc(C2=CC(=O)C=CC2=O)cc1` to `O=c1c2ccccc2sn1-c1ccccc1`, the Ki falls from 0.49 µM to 0.11 µM (4.5-fold).

First: Cc1cc(Cl)ccc1N=c1ssnc1Cl
Second: Cc1cccc(N2CCN(C(=O)COc3nsc4nc(C)cc(C)c34)CC2C)c1 (stereo not drawn)
The Ki of the first is 22-fold lower: 0.26 µM for the first, 5.83 µM for the second. The first binds more tightly here.

`CN=c1scc(C)n1/N=C/c1ccc(O)c(O)c1O` and `NS(=O)(=O)c1ccc(N/N=C/c2ccc(O)c(O)c2O)c([N+](=O)[O-])c1` are within 1.5-fold of each other in Ki: 1.46 µM for the first, 1.02 µM for the second.
